The source made the active and inactive calls. The calls are words filed in the database; no cut-off is given here.
What was measured:
NCI-H1993 [1] = assay: Cytotoxicity against human NCI-H1993 cells after 48 hrs by MTT assay; format: functional, cell-based; settings: NCI-H1993, 48 h
[2] = molecular target: T1, Hepatocyte growth factor receptor (Homo sapiens, UniProt P08581); assay: Inhibition of recombinant c-MET (unknown origin) using poly-AEKY peptide as substrate after 60 mins by ADPGlo assay
DU-145 = assay: Antiinvasive activity in human DU145 cells assessed as inhibition of HGF-induced cell motility preincubated for 1 hr before HGF treatment measured after 24 hrs by cell scattering assay; format: functional, cell-based
NCI-H1993 [3] = assay: Induction of apoptosis in human NCI-H1993 cells at 1 uM after 24 hrs using propidium iodide by flow cytometry; format: functional, cell-based
Procedure, shortened: (§1)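 Apoptosis read by flow cytometry; means ± SD of at least 3 independent experiments; unpaired 2-tailed Student's t test against DMSO-treated cells, p < 0.05.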

HCC827 = assay: Induction of apoptosis in human HCC827 cells at 1 uM after 24 hrs using propidium iodide by flow cytometry; format: functional, cell-based; procedure, shortened: as §1
[4] = molecular target: T2, Epidermal growth factor receptor (Homo sapiens, UniProt P00533); assay: Inhibition of recombinant EGFR (unknown origin) using poly-GT peptide as substrate by Transcreener assay
[5] = molecular target: T1, Hepatocyte growth factor receptor; assay: Inhibition of recombinant c-MET (unknown origin) using poly-AEKY peptide as substrate by ADPGlo assay; settings: TDE = time-dependent effect
Insulin receptor = Insulin receptor (Homo sapiens, UniProt P06213); assay: Inhibition of recombinant INSR (unknown origin) using fluorescent dye-labelled KKSRGDYMTMQIG peptide peptide as substrate after 1 hr by IMAP assay
A549 = assay: Cytotoxicity against human A549 cells after 48 hrs by MTT assay; format: functional, cell-based; settings: A549, 48 h
NCI-H1975 = assay: Cytotoxicity against human NCI-H1975 cells after 48 hrs by MTT assay; format: functional, cell-based; settings: NCI-H1975, 48 h
[6] = molecular target: Epidermal growth factor receptor (Homo sapiens, UniProt P00533, L858R); assay: Inhibition of recombinant EGFR L858R mutant (unknown origin) using poly-GT peptide as substrate after 1 hr by Transcreener assay; format: protein assay
[7] = Cytotoxicity against human HCC827 cells after 48 hrs by MTT assay; format: functional, cell-based; settings: HCC827, 48 h
[8] = molecular target: T1, Hepatocyte growth factor receptor; assay: Inhibition of c-MET (unknown origin) phosphorylation by cell-based Western blot analysis
[9] = Cytotoxicity against mouse NIH/3T3 cells after 48 hrs by MTT assay; format: cell-based; settings: NIH3T3, 48 h
[10] = molecular target: T2, Epidermal growth factor receptor; assay: Inhibition of EGFR (unknown origin) phosphorylation by cell-based Western blot analysis
[11] = molecular target: Receptor tyrosine-protein kinase erbB-2 (Homo sapiens) (UniProt P04626); assay: Inhibition of recombinant ErbB2 (unknown origin) at 1 uM
Procedure, shortened: (§2)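 Single-point screen at 1 μM on a recombinant panel of 34 clinically relevant kinases; percent inhibition reported.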

[12] = molecular target: T2, Epidermal growth factor receptor; assay: Inhibition of EGFR phosphorylation in human NCI-H1993 cells at 1 uM after 1 hr by Western blot analysis; format: cell-based
[13] = molecular target: T1, Hepatocyte growth factor receptor; assay: Inhibition of c-MET phosphorylation in human NCI-H1993 cells at 1 uM after 1 hr by Western blot analysis; format: cell-based
[14] = molecular target: Epithelial discoidin domain-containing receptor 1 (Homo sapiens) (UniProt Q08345); assay: Inhibition of recombinant DDR1 (unknown origin) at 1 uM; procedure, shortened: as §2
[15] = molecular target: T2, Epidermal growth factor receptor; assay: Competitive inhibition of recombinant EGFR (unknown origin) using poly-GT peptide as substrate by Lineweaver-Burk double reciprocal plot method
Procedure, shortened: (§3)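 Recombinant enzyme activity (Vmax) measured at varied ATP and inhibitor concentrations; signal shifts (ΔS) plotted as Lineweaver–Burk double reciprocal plot to assess binding mode versus ATP.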

MDCK [16] = assay: Antiinvasive activity in MDCK cells assessed as inhibition of HGF-induced cell motility preincubated at 0.3 uM for 1 hr before HGF treatment measured after 48 hrs by cell scattering assay; format: functional, cell-based; settings: Canis lupus familiaris
[17] = molecular target: Proto-oncogene tyrosine-protein kinase receptor Ret (Homo sapiens) (UniProt P07949); assay: Inhibition of recombinant RET (unknown origin) at 1 uM; procedure, shortened: as §2
[18] = molecular target: T1, Hepatocyte growth factor receptor; assay: Inhibition of c-MET phosphorylation in human HCC827 cells at 1 uM after 1 hr by Western blot analysis; format: cell-based
[19] = molecular target: T1, Hepatocyte growth factor receptor; assay: Competitive inhibition of recombinant c-MET (unknown origin) using poly-AEKY peptide as substrate by Lineweaver-Burk double reciprocal plot method; procedure, shortened: as §3
MDCK [20] = assay: Cytotoxicity against MDCK cells assessed as cell death at 1 uM after 48 hrs; format: cell-based, Canis lupus familiaris; settings: dog
[21] = molecular target: Receptor-type tyrosine-protein kinase FLT3 (Homo sapiens) (UniProt P36888); assay: Inhibition of recombinant FLT3 (unknown origin) at 1 uM; procedure, shortened: as §2
[22] = molecular target: T2, Epidermal growth factor receptor; assay: Inhibition of EGFR phosphorylation in human HCC827 cells at 1 uM after 1 hr by Western blot analysis; format: cell-based
[23] = molecular target: Tyrosine-protein kinase receptor UFO (Homo sapiens) (UniProt P30530); assay: Inhibition of recombinant AXL (unknown origin) at 1 uM; procedure, shortened: as §2
[24] = molecular target: Mast/stem cell growth factor receptor Kit (Homo sapiens) (UniProt P10721); assay: Inhibition of recombinant c-KIT (unknown origin) at 1 uM; procedure, shortened: as §2

Row | Compound | IC50 (NCI-H1993 [1]) | IC50 [2] | IC50 [4] | inhibition [5] | IC50 (Insulin receptor) | IC50 (A549) | IC50 (NCI-H1975) | IC50 [6] | IC50 [7] | IC50 [9] | other results
1 | CCOc1ccn(-c2ccc(F)cc2)c(=O)c1C(=O)Nc1ccc(Oc2ccnc(N)c2Cl)c(F)c1 [BMS-777607] | 1110 nM | 7 nM |  |  |  |  |  |  |  |  | IC50 (DU-145): 200 nM
2 | C#Cc1cccc(Nc2ncnc3cc(OCCOC)c(OCCOC)cc23)c1 |  |  |  |  |  |  |  |  |  |  | Activity (NCI-H1993 [3]): inactive; Activity (HCC827): Active
3 | COc1cc2c(Oc3ccc(NS(=O)(=O)c4cccc(-c5cnn(C)c5)c4)cc3F)ccnc2cc1OCCCN1CCOCC1 | 5230 nM | 1720 nM | 1370 nM | tde | > 12500 nM | 6440 nM | 6900 nM | 1970 nM | 5010 nM |  | 
4 | COc1cc2c(Oc3ccc(NS(=O)(=O)c4cccc(-c5cnn(C)c5)c4)cc3F)ccnc2cc1OCCCN1CCN(C)CC1 | 6240 nM | 564 nM | 84 nM | tde | 7870 nM | 8850 nM | 6120 nM | 369 nM | 2830 nM | 2480 nM | inhibition [8]: Active; inhibition [10]: inactive
5 | COc1cc2c(Oc3ccc(NS(=O)(=O)c4cccc(-c5ccco5)c4)cc3F)ccnc2cc1OCCCN1CCN(C)CC1 | > 10000 nM | 2710 nM | 1910 nM | tde | > 12500 nM |  | 1620 nM | 1900 nM | 3110 nM | 3200 nM | 
6 | C[C@@H](Oc1cc(-c2cnn(C3CCNCC3)c2)cnc1N)c1c(Cl)ccc(F)c1Cl [CRIZOTINIB] | 61 nM |  |  |  |  |  |  |  |  | 364 nM | Activity (NCI-H1993 [3]): inactive
7 | COc1cc2c(Oc3ccc(NS(=O)(=O)c4cccc(-c5ccsc5)c4)cc3F)ccnc2cc1OCCCN1CCN(C)CC1 | 1360 nM | 398 nM | 94 nM | tde | 2870 nM | 4760 nM | 2300 nM | 310 nM | 1940 nM | 2350 nM | inhibition [11]: > 70%; inhibition [12]: Active; inhibition [13]: Active; inhibition [14]: > 70%; inhibition [15]: Active; Activity (MDCK [16]): Active; inhibition [17]: > 70%; inhibition [18]: inactive; inhibition [19]: Active; Activity (MDCK [20]): Toxic; inhibition [21]: > 70%; Activity (NCI-H1993 [3]): inactive; inhibition [22]: inactive; inhibition [23]: > 70%; IC50 (DU-145): 1100 nM; inhibition [24]: > 70%; Activity (HCC827): Active
8 | COc1cc2c(Oc3ccc(NS(=O)(=O)c4cccc(-c5ccoc5)c4)cc3F)ccnc2cc1OCCCN1CCOCC1 | 4460 nM | 978 nM | 3860 nM | tde | > 12500 nM | 8210 nM | 8930 nM | 2900 nM | 4170 nM |  | 
9 | COc1cc2c(Oc3ccc(NS(=O)(=O)c4cccc(-c5cccs5)c4)cc3F)ccnc2cc1OCCCN1CCN(C)CC1 | 4030 nM | 2710 nM | 1050 nM | tde | > 12500 nM | 3920 nM | 4520 nM | 1160 nM | 5030 nM |  | 
10 | COc1cc2c(Oc3ccc(NS(=O)(=O)c4cccc(-c5ccoc5)c4)cc3F)ccnc2cc1OCCCN1CCN(C)CC1 | 2690 nM | 1050 nM | 168 nM | tde | 5230 nM | 3650 nM | 2960 nM | 283 nM | 2500 nM | 1760 nM | inhibition [8]: Active; inhibition [10]: inactive
11 | CN(C)C/C=C/C(=O)Nc1cc2c(Nc3ccc(F)c(Cl)c3)ncnc2cc1O[C@H]1CCOC1 [AFATINIB] | > 12500 nM |  |  |  |  |  |  |  |  | 3600 nM | Activity (NCI-H1993 [3]): inactive; Activity (HCC827): Active
12 | COc1cc2c(Oc3ccc(NC(=O)c4c(C)n(C)n(-c5ccccc5)c4=O)cc3F)ccnc2cc1OCCCN1CCN(C)CC1 | 2 nM | 5 nM | 7670 nM | tde | 39 nM | 1240 nM | 1060 nM | > 16000 nM | 2580 nM | 66 nM | inhibition [8]: Active; inhibition [10]: inactive
13 | COc1cc2c(Oc3ccc(NS(=O)(=O)c4cc(-c5ccsc5)ccc4F)cc3F)ccnc2cc1OCCCN1CCN(C)CC1 | 4000 nM | 1660 nM | 572 nM | tde | 11800 nM | 4360 nM | 4100 nM | 578 nM | 2820 nM |  | 
14 | COc1cc2c(Oc3ccc(NC(=O)c4c(C)n(C)n(-c5ccccc5)c4=O)cc3F)ccnc2cc1OCCCN1CCOCC1 | 5 nM | 7 nM | > 16000 nM |  | 170 nM | 1190 nM | 1460 nM | > 16000 nM | 2510 nM | 74 nM | inhibition [8]: Active; inhibition [10]: inactive
15 | COc1cc2c(Oc3ccc(NS(=O)(=O)c4ccc(-c5cnn(C)c5)cc4)cc3F)ccnc2cc1OCCCN1CCN(C)CC1 | 4330 nM | 1230 nM | 4350 nM | tde | > 12500 nM | > 10000 nM | > 10000 nM | 7540 nM | 5900 nM |  | 
16 | COc1cc2c(Oc3ccc(NS(=O)(=O)c4ccc(-c5ccsc5)cc4)cc3F)ccnc2cc1OCCCN1CCN(C)CC1 | 5040 nM | 2690 nM | 1200 nM | tde | > 12500 nM | 6780 nM | 7710 nM | 1850 nM | 4610 nM |  | 

Source: ChEMBL document CHEMBL3259680, “Discovery and Biological Evaluation of Novel Dual EGFR/c-Met Inhibitors” (ACS Med Chem Lett, 2014)
